From ChEMBL document CHEMBL4699439, “Design and development of novel N-(pyrimidin-2-yl)-1,3,4-oxadiazole hybrids to treat cognitive dysfunctions” (Bioorg Med Chem, 2019)
pIC50, pKi: −log10 of the molar value. Calls of active or inactive are those of the source. No cut-off for these calls is given here.

What was measured:
[1] = Antioxidant activity assessed as DPPH radical scavenging activity at 20 uM after 30 mins under dark condition by DPPH assay relative to control; type: functional
Method in brief: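 Test compound at 20 µM (solution strength) mixed with 0.5 mM DPPH solution and kept in the dark for 30 min. Absorbance read at 517 nm. % inhibition = (A0−At)/A0 × 100. Ascorbic acid used as standard. Run in triplicate.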

Acetylcholinesterase [2] = target: T1, Acetylcholinesterase (Homo sapiens, UniProt P22303); experiment: Inhibition of human erythrocyte AChE using acetylthiocholine iodide as substrate preincubated for 10 mins followed by substrate addition and measured for 10 mins by DTNB reagent based Ellman's method; type: tissue-based
Cholinesterase [3] = target: Cholinesterase (Homo sapiens, UniProt P06276); experiment: Inhibition of human serum BChE using butyrylthiocholine iodide as substrate preincubated for 10 mins followed by substrate addition and measured for 10 mins by DTNB reagent based Ellman's method; type: cell-free
Method in brief: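 Enzyme is BChE from human serum, 0.02 units/ml in 0.1% gelatin pH 7.4, preincubated with compound 10 min at 37 °C. Then 0.1 M phosphate containing 340 µM DTNB and 550 µM BTCI added. A412 followed 10 min at 37 °C. DMSO ≤1%. IC50 from nonlinear log-inhibitor fit, n=3.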

[4] = Effective permeability of compound in PBS buffer at pH 7.4 at 25 ug/ml incubated for 20 hrs by PAMPA-BBB assay
[5] = Acute toxicity in Swiss albino mouse assessed as mortality at 500 mg/kg, po observed for 24 hrs; type: organism-based; details: in vivo
Method in brief: (§1)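 Adult male Swiss albino mice, 25-30 g, dosed orally following OECD 423 at various doses up to 500 mg/kg. Watched at 30 min, 2 h, 4 h and 24 h for autonomic and behavioural changes. Followed for 14 days for tremors, convulsions, salivation, diarrhea, lethargy, sleep and coma.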

Acetylcholinesterase [6] = target: T1, Acetylcholinesterase; experiment: Non-competitive inhibition of human erythrocyte AChE using acetylthiocholine iodide as substrate at 0.15 to 0.6 uM preincubated for 10 mins followed by substrate addition and measured for 10 mins by Ellman's method based Line-weaver Burk plot analysis; type: tissue-based
Acetylcholinesterase [7] = target: T1, Acetylcholinesterase; experiment: Inhibition of human AChE-induced amyloid beta(1 to 42) aggregation incubated for 48 hrs by thioflavin-T fluorescence method; details: dose microM 5-20, time 48.0 hrs
Method in brief: (§2)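 Aβ1-42 (10 µM) incubated with hAChE ([…]) with or without compound (5, 10 and 20 µM) at 37 °C for 48 h, DMSO below 1%. ThT then added at 5 µM. Fluorescence read at ex 485/em 528 nm. % inhibition taken from intensities with vs without inhibitor. Run in triplicate.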

Mus musculus [8] = experiment: (§3) Reversal of scopolamine-induced memory cognitive memory impairment in po dosed Swiss albino mouse assessed as increase in transfer latency time administered once daily for 7 days and administered with scopolamine at 30 mins after compound challenge on 7th day and measured during acquisition trial on day 7 by passive avoidance test; type: functional, organism-based; details: dose mg/kg 2.5-10, time 7.0 day
Method in brief: (§4)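 Dosing as for the Y-maze: p.o. in CMC daily for 7 days, scopolamine 0.5 mg/kg i.p. on day 7, six mice per group. Apparatus is a two-compartment lit/dark box. Acquisition begins 5 min after scopolamine, with the mouse held in the lit side for 30 s. Latency to enter the dark side recorded as transfer latency time. No foot shock in the retention trial.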

Mus musculus [9] = experiment: as §3, with “spontaneous alteration rate” for “transfer latency time”, “for 5 mins” for “during acquisition trial”, “Y-maze” for “passive avoidance”; type: functional, organism-based; details: dose mg/kg 2.5-10, time 7.0 day
Method in brief: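 Male Swiss albino mice, six per group. Compound given p.o. in 0.3% CMC daily for 7 days, at 2.5, 5 or 10 mg/kg. Scopolamine 0.5 mg/kg i.p. given 30 min after the day-7 dose. Each mouse placed in a three-arm Y-maze and arm entries and alternations recorded over 5 min. % alternation = alternations/(total entries−2) × 100.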

[10] = Acute toxicity in Swiss albino mouse assessed as tremor at 500 mg/kg, po measured for 14 days; type: organism-based; details: in vivo, 336 h, time 14 day; method in brief: as §1
[11] = Acute toxicity in Swiss albino mouse assessed as convulsion at 500 mg/kg, po measured for 14 days; type: organism-based; details: in vivo, 336 h, time 14 day; method in brief: as §1
[12] = Acute toxicity in Swiss albino mouse assessed as salivation at 500 mg/kg, po measured for 14 days; type: organism-based; details: in vivo, 336 h, time 14 day; method in brief: as §1
[13] = Acute toxicity in Swiss albino mouse assessed as diarrhea at 500 mg/kg, po measured for 14 days; type: organism-based; details: in vivo, 336 h, time 14 day; method in brief: as §1
[14] = Acute toxicity in Swiss albino mouse assessed as sleep at 500 mg/kg, po measured for 14 days; type: organism-based; details: in vivo, 336 h, time 14 day; method in brief: as §1
[15] = Acute toxicity in Swiss albino mouse assessed as lacrimation at 500 mg/kg, po observed for 24 hrs; type: organism-based; details: in vivo; method in brief: as §1
[16] = Acute toxicity in Swiss albino mouse assessed as feeding behavior at 500 mg/kg, po observed for 24 hrs; type: organism-based; details: in vivo; method in brief: as §1
Mus musculus [17] = experiment: Ex vivo inhibition of Swiss mouse brain AChE using ACTI as substrate at 10 mg/kg, po administered once daily for 7 days and administered with scopolamine at 30 mins after compound challenge on 7th day and measured on day 7 by Ellman's method; type: functional, organism-based; details: time 7.0 day
Method in brief: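 Male Swiss albino mice dosed p.o. daily for 7 days in 0.3% CMC. Scopolamine 0.5 mg/kg i.p. given 30 min after the day-7 dose. Brain homogenate supernatant incubated with 0.1 M phosphate pH 7.4 and DTNB for 10 min at 37 °C. ATCI then added from a 7.5 mM stock. A412 followed for 10 min. Expressed as ACh hydrolysed/min/mg protein (Lowry).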

Mus musculus [18] = experiment: (§5) Antioxidant activity in scopolamine-induced memory impairment Swiss albino mouse model assessed as reduction in scopolamine-induced oxidative stress by measuring decrease in malondialdehyde level at 10 mg/kg, po administered once daily for 7 days and administered with scopolamine at 30 mins after compound challenge on 7th day by TBARS assay; type: functional, organism-based; details: time 7.0 day
Method in brief: (§6)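 Male Swiss albino mice, six per group. Compound suspended in 0.3% w/v CMC, given p.o. once daily for 7 days. Scopolamine HBr 0.5 mg/kg i.p., in water, given 30 min after dosing on day 7. After behavioural tests, whole brain homogenised in 10 mM PBS pH 7.4 and supernatant used. Protein by Lowry method. For MDA (TBARS), supernatant incubated 2 h at 37 °C, TCA-precipitated, heated with 0.67% thiobarbituric acid at 50 °C for 10 min, A532, expressed as moles MDA/mg protein. For nonprotein thiol (Sedlak–Lindsay), TCA supernatant in Tris-EDTA pH 8.9 reacted with DTNB, A412 within 5 min, expressed as µM/mg protein.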

Mus musculus [19] = experiment: as §5, with “increase” for “decrease”, “total non-protein thiol” for “malondialdehyde”, “day” for “day by TBARS assay”; type: functional, organism-based; details: time 7.0 day; method in brief: as §6
Mus musculus [20] = experiment: as §5, with “increase” for “decrease”, “SOD” for “malondialdehyde”, “day” for “day by TBARS assay”; type: functional, organism-based; details: time 7.0 day
Method in brief: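 Same mouse dosing and brain supernatant preparation as the oxidative-stress assays. For SOD, supernatant mixed with reagent containing 0.1 mM EDTA, 24 µM NBT and 50 mM Na2CO3, plus hydroxylamine hydrochloride. Assay at pH 10.2, absorbance read at 560 nm.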

Acetylcholinesterase [21] = target: T1, Acetylcholinesterase; experiment: Inhibition of human AChE-induced amyloid beta(1 to 42) aggregation at Abeta:compound concentration ratio of 1:2 incubated for 48 hrs by thioflavin-T fluorescence method; method in brief: as §2
Mus musculus [22] = experiment: as §3, with “retention” for “acquisition”; type: functional, organism-based; details: dose mg/kg 2.5-10, time 7.0 day; method in brief: as §4
in vitro = details: human, SH-SY5Y cells
Cholinesterase [23] = target: Cholinesterase (Equus caballus, UniProt P81908); experiment: Inhibition of equine serum BChE using butyrylthiocholine iodide as substrate incubated for 30 mins followed by substrate addition and measured for 20 mins by Ellman's method
Acetylcholinesterase [24] = target: Acetylcholinesterase (Electrophorus electricus, UniProt O42275); experiment: Inhibition of recombinant Electric eel AChE incubated for 15 mins by amplex red reagent based fluorescence assay
SH-SY5Y = experiment: Neuroprotection against amyloid beta (25 to 35)-induced toxicity in human SH-SY5Y cells assessed as cell viability at 10 uM preincubated for 2 hrs followed by incubation with amyloid beta (25 to 35) for 24 hrs relative to control; type: functional; details: time 26 hrs, read-out: Activity

Cholinesterase (Homo sapiens, UniProt P06276), sequence (P06276 whole entry): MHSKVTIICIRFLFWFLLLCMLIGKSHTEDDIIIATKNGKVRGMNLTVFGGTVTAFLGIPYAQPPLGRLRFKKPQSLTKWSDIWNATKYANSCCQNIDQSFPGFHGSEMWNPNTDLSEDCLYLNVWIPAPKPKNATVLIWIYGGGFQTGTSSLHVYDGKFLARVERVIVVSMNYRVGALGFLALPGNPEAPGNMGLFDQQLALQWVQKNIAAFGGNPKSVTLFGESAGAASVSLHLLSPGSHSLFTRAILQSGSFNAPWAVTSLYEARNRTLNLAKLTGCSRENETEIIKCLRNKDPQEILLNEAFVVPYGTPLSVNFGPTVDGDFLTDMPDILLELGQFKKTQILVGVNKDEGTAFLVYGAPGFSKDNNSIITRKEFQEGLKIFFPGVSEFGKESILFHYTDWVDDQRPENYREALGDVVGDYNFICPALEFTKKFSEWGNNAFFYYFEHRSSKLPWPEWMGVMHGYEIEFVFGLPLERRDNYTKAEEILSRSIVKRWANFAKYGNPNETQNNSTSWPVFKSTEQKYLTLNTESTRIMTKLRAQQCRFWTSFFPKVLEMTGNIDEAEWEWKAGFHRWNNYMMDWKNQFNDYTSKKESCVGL
T1 sequence (P22303 whole entry): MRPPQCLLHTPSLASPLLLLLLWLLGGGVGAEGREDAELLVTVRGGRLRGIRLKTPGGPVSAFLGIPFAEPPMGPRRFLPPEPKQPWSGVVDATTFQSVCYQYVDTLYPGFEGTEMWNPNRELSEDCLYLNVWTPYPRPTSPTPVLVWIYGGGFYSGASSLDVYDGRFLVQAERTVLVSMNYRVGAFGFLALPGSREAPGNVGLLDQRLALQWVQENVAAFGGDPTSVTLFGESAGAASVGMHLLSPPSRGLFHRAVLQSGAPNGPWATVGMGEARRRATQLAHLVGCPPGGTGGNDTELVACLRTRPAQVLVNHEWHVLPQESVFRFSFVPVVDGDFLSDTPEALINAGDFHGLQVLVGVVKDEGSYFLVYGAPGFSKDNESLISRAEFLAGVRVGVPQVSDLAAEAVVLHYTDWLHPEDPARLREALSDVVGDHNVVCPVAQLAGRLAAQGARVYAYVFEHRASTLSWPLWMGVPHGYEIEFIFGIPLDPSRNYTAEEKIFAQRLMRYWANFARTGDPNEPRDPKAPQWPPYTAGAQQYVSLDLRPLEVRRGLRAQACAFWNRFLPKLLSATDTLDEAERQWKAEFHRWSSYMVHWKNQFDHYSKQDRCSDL
Acetylcholinesterase (Electrophorus electricus, UniProt O42275), sequence (O42275 whole entry): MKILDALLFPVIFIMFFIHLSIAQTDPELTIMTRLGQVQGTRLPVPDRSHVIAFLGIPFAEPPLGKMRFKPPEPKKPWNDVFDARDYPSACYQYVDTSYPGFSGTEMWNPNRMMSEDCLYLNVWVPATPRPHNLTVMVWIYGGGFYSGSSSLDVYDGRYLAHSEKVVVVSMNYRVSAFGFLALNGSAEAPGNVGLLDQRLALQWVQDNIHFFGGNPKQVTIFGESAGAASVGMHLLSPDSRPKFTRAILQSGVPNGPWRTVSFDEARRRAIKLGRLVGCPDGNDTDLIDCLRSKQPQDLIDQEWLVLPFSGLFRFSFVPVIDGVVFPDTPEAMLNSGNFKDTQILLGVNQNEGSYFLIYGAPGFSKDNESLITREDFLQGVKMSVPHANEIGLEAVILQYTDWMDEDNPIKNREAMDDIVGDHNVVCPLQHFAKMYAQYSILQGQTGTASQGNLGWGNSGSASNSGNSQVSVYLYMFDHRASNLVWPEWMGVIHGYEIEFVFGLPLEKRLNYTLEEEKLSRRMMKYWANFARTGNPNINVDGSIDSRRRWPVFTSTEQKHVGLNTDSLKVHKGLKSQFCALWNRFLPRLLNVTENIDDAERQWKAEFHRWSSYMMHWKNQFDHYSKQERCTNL
Cholinesterase (Equus caballus, UniProt P81908), sequence (P81908 whole entry): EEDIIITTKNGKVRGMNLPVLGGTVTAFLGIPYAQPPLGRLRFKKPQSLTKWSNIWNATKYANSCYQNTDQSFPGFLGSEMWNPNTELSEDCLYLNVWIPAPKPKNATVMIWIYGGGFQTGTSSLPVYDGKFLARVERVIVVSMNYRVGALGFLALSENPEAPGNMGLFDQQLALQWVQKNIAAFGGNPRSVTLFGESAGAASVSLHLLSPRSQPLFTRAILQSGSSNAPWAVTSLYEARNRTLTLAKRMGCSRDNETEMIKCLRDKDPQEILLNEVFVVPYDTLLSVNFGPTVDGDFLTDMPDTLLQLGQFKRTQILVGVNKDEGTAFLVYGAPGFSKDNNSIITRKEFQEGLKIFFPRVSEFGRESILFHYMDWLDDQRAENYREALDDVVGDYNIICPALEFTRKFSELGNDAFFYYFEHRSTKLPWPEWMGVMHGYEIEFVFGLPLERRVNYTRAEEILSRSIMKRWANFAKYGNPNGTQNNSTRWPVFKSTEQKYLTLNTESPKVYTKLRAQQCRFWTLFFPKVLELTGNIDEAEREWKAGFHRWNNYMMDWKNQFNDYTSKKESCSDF

## Clc1ccc(-c2nnc(Nc3ncccn3)o2)cc1
[1]
  inhibition: 46.2%
Acetylcholinesterase [2]
  pIC50: 5.54
Cholinesterase [3]
  pIC50: < 4.30

## Oc1ccc(-c2nnc(Nc3ncccn3)o2)cc1
[1]
  inhibition: 63.4%
Acetylcholinesterase [2]
  pIC50: 5.76
Cholinesterase [3]
  pIC50: < 4.30
[4]
  Papp at 20 h, 25 ug/ml: 3.23 ×10⁻⁶ cm/s

## COc1cc(-c2nnc(Nc3ncccn3)o2)cc(OC)c1OC
[1]
  inhibition: 57.7%
Acetylcholinesterase [2]
  pIC50: 5.91
Cholinesterase [3]
  pIC50: < 4.30
[4]
  Papp at 20 h, 25 ug/ml: 4.21 ×10⁻⁶ cm/s

## c1ccc(-c2nnc(Nc3ncccn3)o2)cc1
[1]
  inhibition: 51.4%
Acetylcholinesterase [2]
  pIC50: 5.69
Cholinesterase [3]
  pIC50: < 4.30

## Brc1cccc(-c2nnc(Nc3ncccn3)o2)c1
[1]
  inhibition: 47.9%
Acetylcholinesterase [2]
  pIC50: 5.48
Cholinesterase [3]
  pIC50: 4.69

## O=[N+]([O-])c1ccc(-c2nnc(Nc3ncccn3)o2)cc1
[1]
  inhibition: < 20%
Acetylcholinesterase [2]
  pIC50: < 5.30
Cholinesterase [3]
  pIC50: < 4.30

## O=[N+]([O-])c1ccccc1-c1nnc(Nc2ncccn2)o1
[1]
  inhibition: 51.8%
Acetylcholinesterase [2]
  pIC50: 5.47
Cholinesterase [3]
  pIC50: < 4.30

## c1cnc(Nc2nnc(-c3cccc4ccccc34)o2)nc1
[5]
  Activity: Non-Toxic
[1]
  inhibition: 60%
Acetylcholinesterase [6]
  pKi: 6.77
Acetylcholinesterase [2]
  pIC50: 6.52
Cholinesterase [3]
  pIC50: 4.92
[4]
  Papp at 20 h, 25 ug/ml: 5.82 ×10⁻⁶ cm/s
Acetylcholinesterase [7]
  inhibition: Dose-dependent effect
Mus musculus [8]
  Activity: Dose-dependent effect
Mus musculus [9]
  Activity: Dose-dependent effect
[10]
  Activity: Non-Toxic
[11]
  Activity: Non-Toxic
[12]
  Activity: Non-Toxic
[13]
  Activity: Non-Toxic
[14]
  Activity: Non-Toxic
[15]
  Activity: Non-Toxic
[16]
  Activity: Non-Toxic
Mus musculus [17]
  inhibition: Active
Mus musculus [18]
  Activity: Active
Mus musculus [19]
  Activity: Active
Mus musculus [20]
  Activity: Active
Acetylcholinesterase [21]
  inhibition: Active
Mus musculus [22]
  Activity: Dose-dependent effect
In vitro
  IC50 at 24 h: 79.4 µM

## COc1cc2c(cc1OC)C(=O)C(CC1CCN(Cc3ccccc3)CC1)C2 (configuration not stated)
[1]
  inhibition: < 20%

## O=C1O[C@H]([C@@H](O)CO)C(O)=C1O
[1]
  inhibition: 64.6%

## COc1ccc(-c2nnc(Nc3ncccn3)o2)cc1OC
[1]
  inhibition: 49.5%
Acetylcholinesterase [2]
  pIC50: 5.72
Cholinesterase [3]
  pIC50: < 4.30

## Oc1ccccc1-c1nnc(Nc2ncccn2)o1
[1]
  inhibition: 58.8%
Acetylcholinesterase [2]
  pIC50: < 5.30
Cholinesterase [3]
  pIC50: < 4.30

## Fc1ccc(-c2nnc(Nc3ncccn3)o2)cc1
[1]
  inhibition: 41.9%
Acetylcholinesterase [2]
  pIC50: 5.62
Cholinesterase [3]
  pIC50: < 4.30

## Clc1ccccc1-c1nnc(Nc2ncccn2)o1
[1]
  inhibition: < 20%
Acetylcholinesterase [2]
  pIC50: < 5.30
Cholinesterase [3]
  pIC50: < 4.30

## C#CCOc1ccc(-c2cc(-c3ccc(OCCN4CCOCC4)cc3)nc(N)n2)cc1
Cholinesterase [23]
  pIC50: 6.18
Acetylcholinesterase [24]
  pIC50: 6.52

## Cc1ccc(-c2nnc(Nc3ncccn3)o2)cc1
[1]
  inhibition: < 20%
Acetylcholinesterase [2]
  pIC50: 5.79
Cholinesterase [3]
  pIC50: < 4.30

## Brc1ccc(CSc2nnc(CSc3nc4ccccc4s3)o2)cc1
SH-SY5Y
  viability at 10 µM: 95.7%

## COc1ccc(-c2nnc(Nc3ncccn3)o2)cc1
[1]
  inhibition: 45.8%
Acetylcholinesterase [2]
  pIC50: 5.81
Cholinesterase [3]
  pIC50: < 4.30

## Brc1ccc(-c2nnc(Nc3ncccn3)o2)cc1
[1]
  inhibition: 47.8%
Acetylcholinesterase [2]
  pIC50: 5.43
Cholinesterase [3]
  pIC50: 4.64
